Several values for one entry are separate records, joined by “and”; a condition that tells them apart may be missing. Equal entries are not always repeated.
Experiments:
Mus musculus [1] = assay: The compound was tested for radioprotective activity (DRF) in mice 15 min before whole body irradiation with value in braces indicating the administered dose in mg/Kg
[2] = The compound was tested for toxicity in mice, expressed as LD50; type: organism-based; settings: in vivo
Outline: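 Three-month-old inbred albino CXVII mice (about 25 g) received compounds dissolved in distilled water by intraperitoneal injection. A preliminary study set the dose range. Five groups of 10 mice then each received a different dose within that range. LD50 was derived by probit analysis.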

Mus musculus [3] = assay: The compound was tested for radioprotective activity (DRF) in mice 2 hours before whole body irradiation with value in braces indicating the administered dose in mg/Kg

Row | Compound | DRF (Mus musculus [1]) | LD50 [2] [mg/kg] | DRF (Mus musculus [3])
1 | C[C@H](NC(=O)CN)C(=O)NCCSSCCNC(=O)[C@@H](C)NC(=O)CN | 1.1 | 800 | –
2 | CC(=O)SCCNC(=O)[C@H](C)NC(=O)CN | 1.25 | 1500 | 1
3 | CC(=O)SCCNC(=O)CN | 1.4 and 1 | 1500 | 1
4 | C[C@H](N)C(=O)NCC(=O)NCCSSCCNC(=O)CNC(=O)[C@@H](C)N | 1.35 and 1 | 1500 | –
5 | NCC(=O)NCC(=O)NCCSSCCNC(=O)CNC(=O)CN | 1.1 and 1 | 2000 | 1
6 | CC(=O)SCCNC(=O)CNC(=O)[C@@H](C)N | 1.55 and 1 | 1500 | 1
7 | CC(=O)SCCNC(=O)CNC(=O)CN | 1.55 | 2400 | –

— ChEMBL document CHEMBL1124382, “Synthesis and radioprotective activity of dipeptide cysteamine and cystamine derivatives” (J Med Chem, 1989)
